These results are taken from ChEMBL document CHEMBL4513216, “Probing the Open Global Health Chemical Diversity Library for Multistage-Active Starting Points for Next-Generation Antimalarials” (ACS Infect Dis, 2020).

The nature of the series: Toxicity liver stage against HepG2, at 10uM. In kind it is cell-based. On the set-up: test concentration 10 uM, cell line HepG2-A16-CD81EGFP. The conditions noted are these: human, HepG2-A16-CD81EGFP cells; read-out: INHIBITION
In short, it runs like this:
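Uninfected HepG2-A16-CD81EGFP cells, 3 × 10^3 per well, 1536-well, plated on prespotted compound at 10 μM final, parasite-free screening media added to match infected plates; puromycin 10 μM positive, DMSO 0.5% negative; run in parallel with 48 h PbLuc assay at 37 °C, 5% CO2; viability by CellTiter-Glo luminescence, normalized to controls.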
`COC(=O)CCCC(=O)N1CCC(CO)(CCc2ccccc2)CC1`: the cytotoxicity at 10 µM was 1.34%. For `Nc1nnc(SCc2cc(=O)n3c4c(sc3n2)CCCC4)s1`, the cytotoxicity at 10 µM was determined as 7.83%. Regarding `O=S1(=O)N(c2ccccc2)C[C@H](O)[C@]12CCNC2`, the cytotoxicity at 10 µM was 0.827%. For `CC(C)CNC(=O)CNc1c(NCc2ccncc2)c(=O)c1=O`, the cytotoxicity at 10 µM is -4.44%. The same measure for `O=C(Cn1ccc2ccccc21)Nc1cc(N2CCOCC2)ncn1`: -14%; for `COCCn1cnc(-c2nc(C(=O)N3CCOCC3)c3ccccn23)c1`: -10.3%. Regarding `COCC1CN(C(=O)Cc2cccs2)Cc2nnn(CC3CC3)c21` (centres undefined), the cytotoxicity at 10 µM was 5.98%. Consider `Cc1nc(N2CCOCC2)nc2c1CCN(C(=O)C1CC1)CC2`, for which the cytotoxicity at 10 µM came to 2.23%. With `O=C(c1ccc[nH]1)N1CCOCC2(CCN(C3CCOCC3)C2)C1` (centres undefined), the cytotoxicity at 10 µM turned out to be 10.7%. For the molecule `NC(=O)C1CCN(C(=O)Cn2ccc3cc(Br)ccc32)CC1`, the cytotoxicity at 10 µM amounted to 11.1%. For the molecule `Cc1nc(C(Cc2ccsc2)NC(=O)CN2CCOCC2)sc1C` (centres undefined), the cytotoxicity at 10 µM was found to be 2.7%. Consider `Cc1cc(O)nc(C2CCN(C(=O)CO)CC2)n1`, for which the cytotoxicity at 10 µM is 0.01%. The same measure for `CS(=O)(=O)c1cc(Cl)cnc1C1CCCN(C(=O)C2CCOCC2)C1` (centres undefined): 4.34%; for `O=C(CN1CCCCCC1)N1CCc2nnc(C3CCCNC3)n2CC1` (centres undefined): -5.56%; for `Cc1nc(C2CCN(C(C)C)CC2)sc1Br`: -3.02%. For `O=C(Cc1ccc(O)cc1)N1CCCC(O)(CN2CCOCC2)CC1` (centres undefined) the value was -1.45%. For `Cc1noc(C)c1-c1ccc(C2CCCN2CCC(N)=O)nc1` (centres undefined), the cytotoxicity at 10 µM is 1.94%. The same measure for `Cc1cccc(CC2CCCN(C(=O)C3CCOCC3)C2)n1` (centres undefined): 2.16%; for `Cc1noc(C)c1-c1cccc(CC2CCN(C(=O)CCC(=O)O)C2)n1` (centres undefined): -8.44%.

`CC(C)(C)c1n[nH]c(C2CN(CCNC3CCCCC3)CCO2)n1` (centres undefined): the cytotoxicity at 10 µM is 6.86%.

As to `COc1ccc(OC)c(CNC2CCCN(c3cccnn3)C2)c1` (centres undefined), the cytotoxicity at 10 µM was -4.67%. As to `CC(Oc1cc(Cl)cc(Cl)c1)C(=O)NCCC(=O)N(C)C` (centres undefined), the cytotoxicity at 10 µM was -6.51%. Turning to `Cc1nccn1CCCC(=O)Nc1nc(C(C)C)nn1C`, the cytotoxicity at 10 µM is -1.37%. The same measure for `COCCN(CCC#N)S(=O)(=O)c1ccc(F)cc1Cl`: 2.13%; for `CCN(CC)C(=O)CNC(=O)c1cnc(-c2ccccc2)nc1`: 12.7%. With `Cc1cccc(C(=O)NC2CCN(c3cnn(C)c3)C2=O)c1C` (centres undefined), the cytotoxicity at 10 µM was -1.2%. Take `CC(CNC(=O)c1cc(Cl)ccc1I)N1CCCC1` (centres undefined): the cytotoxicity at 10 µM was -5.28%. As for `Cc1ccc(CC(=O)N2CCCCC2Cn2cccn2)cn1` (centres undefined), the cytotoxicity at 10 µM was -130%.

Turning to `O=C(c1ccccc1)C1CCN(Cc2cc3c(cc2O)CCC3)CC1`, the cytotoxicity at 10 µM stood at 24.2%.

With `O=C(NC1CC1)NC(c1cc(F)ccc1F)C1CC1` (centres undefined), the cytotoxicity at 10 µM is -12.8%. With `CCCOc1ccc(CNCCn2cccn2)cc1`, the cytotoxicity at 10 µM is 9.66%. With `CC/C=C(/C)C(=O)N1CCN(C2=NCC(C)S2)CC1` (centres undefined), the cytotoxicity at 10 µM is -145%. Take `CCOC(C(=O)N1CCn2c(C)nnc2C1)c1ccccc1` (centres undefined): the cytotoxicity at 10 µM turned out to be 4.93%. Turning to `CC(Cn1cccn1)NCCS(=O)(=O)c1ccc(Cl)cc1` (centres undefined), the cytotoxicity at 10 µM is -6.19%. Turning to `CCN(Cc1ccoc1)C(C(N)=O)c1ccc(C#N)cc1` (centres undefined), the cytotoxicity at 10 µM was -18.6%. For `CN1CCN(S(=O)(=O)c2cccc(F)c2)c2cnccc21`, the cytotoxicity at 10 µM is -2.95%. `CC(=O)Nc1cc(Br)cnc1OCC(F)(F)F`: the cytotoxicity at 10 µM was 5.69%.

For `Cc1cc(F)c(S(=O)(=O)Nc2ccn(CCCC#N)n2)cc1F`, the cytotoxicity at 10 µM came to 19.3%. The same measure for `COc1ccc(N2CCCN(CC(=O)N3CCNC(=O)C3)CC2)cc1`: 6.06%; for `O=C(Cc1cccs1)N1Cc2nc(CN3CCCC3)oc2C1`: -2.87%. On to `CC1c2ncc(Cn3cccn3)n2CCN1S(=O)(=O)C1CC1` (centres undefined), for which the cytotoxicity at 10 µM was -108%. With `COCCN1CCN(c2cc(OC)ncn2)Cc2ccc(C)nc21`, the cytotoxicity at 10 µM is -99.2%. The same measure for `CN(Cc1cc(C(C)(C)C)n[nH]1)C(=O)c1c[nH]nc1-c1cccc(F)c1`: -3.39%; for `CCCSCC(=O)N1CCCC(CO)(CCC)C1` (centres undefined): 4.86%. For `Cc1ccc(O)c(CN2CCCCC2CCN2CCOCC2)c1` (centres undefined), the cytotoxicity at 10 µM is 4.25%. For `COC(=O)c1ccc(CNC(=O)CN2C[C@@H](NC(C)=O)[C@H](C(C)C)C2)o1`, the cytotoxicity at 10 µM was -0.921%. For `COCCCC1(C(=O)O)CCCN(C(=O)c2ccc(C(C)C)[nH]c2=O)C1` (centres undefined) the value was -52.9%; for `Cc1ccc([C@@H]2CN(C(=O)CCc3cc(Cl)no3)C[C@H]2N(C)C)cc1`, 6.74%; for `CNc1ncc(CN(C)C(=O)c2ccc(C3CCCO3)s2)cn1` (centres undefined), 10.2%. Consider `COc1ncccc1C1CC(=O)NCc2nc3ccccn3c21` (centres undefined), for which the cytotoxicity at 10 µM was -5.72%.

As for `N#Cc1c(C2CCOC2)cc(-c2ccc(N3CCCCC3)cc2)nc1N` (centres undefined), the cytotoxicity at 10 µM is -8.78%. As to `O=C(O)C1(Oc2cccc(F)c2)CCN(c2ccncc2)CC1`, the cytotoxicity at 10 µM stood at 0.423%.

For the molecule `Cc1nnc(N2CCC(CCn3ccnc3C)CC2)o1`, the cytotoxicity at 10 µM is -8.14%.

For the molecule `Cc1nnsc1CN(C)C(=O)CCn1cnc2ccccc21`, the cytotoxicity at 10 µM worked out at 14.7%. Take `C=C(C)COc1cccc(C(=O)N(C)C(C)c2c(C)n[nH]c2C)c1` (centres undefined): the cytotoxicity at 10 µM was 2.8%. Regarding `CCc1cnc(N)nc1NCCn1cc(Cl)cn1`, the cytotoxicity at 10 µM was 1.5%. Regarding `CC(C)c1cncnc1N1CC[C@H](N2CCOCC2)[C@H](CCCO)C1`, the cytotoxicity at 10 µM came out at 5.86%. On to `CCOCC(=O)N1C[C@@H](O)[C@H](N(C)Cc2ccc(OC)cc2)C1`, for which the cytotoxicity at 10 µM was 0.307%. Take `O=c1oc(-c2ccc(F)cc2)nn1CN1CCN(CC2CC2)CC1`: the cytotoxicity at 10 µM is 1.44%. With `O=C(NCc1ccccc1Cn1cncn1)C1CCCCC1`, the cytotoxicity at 10 µM is -2.06%.

As to `CNS(=O)(=O)c1ccc(C(=O)N2CCCCC2c2ccc(C)cc2)o1` (centres undefined), the cytotoxicity at 10 µM was -9.8%.

As to `CN(C)C(=O)CCCS(=O)(=O)Cc1cc(Cl)c2c(c1)OCO2`, the cytotoxicity at 10 µM was -4.52%. As to `Cc1cnn(CC2CN(CC(=O)Nc3nncs3)CCO2)c1` (centres undefined), the cytotoxicity at 10 µM was -10%. With `CC(C)(CNC(=O)CCCOc1cccc(F)c1)C(N)=O`, the cytotoxicity at 10 µM is -6.54%. Regarding `COc1ccc(COCC(=O)N2CCN(CC(C)(C)O)CC2)cc1`, the cytotoxicity at 10 µM is -4.92%. The same measure for `Cn1cc(C(=O)CC2CCCN2C(=O)c2cccc3ncccc23)cn1` (centres undefined): 6.19%. Regarding `CCc1ccccc1C(=O)N1CCCC1CC(=O)c1cnn(C)c1` (centres undefined), the cytotoxicity at 10 µM is -1.22%. On to `Cc1nc(C)n(C2CCCN(C(=O)CCCNc3ncccn3)C2)n1` (centres undefined), for which the cytotoxicity at 10 µM is -4.26%. As for `Cn1cnnc1C1CCN(C(=O)Cc2ccc3c(c2)OCCO3)CC1`, the cytotoxicity at 10 µM was -10.4%. The same measure for `COc1cc(CNCc2c(C)nn(C)c2N(C)C)ccc1C`: -9.16%.

As to `CCc1sc(-c2nnc(CNCCn3cc(C)cn3)o2)cc1C`, the cytotoxicity at 10 µM is -8.75%.

`Fc1cccc(F)c1Cn1c(C2CCCNC2)cc2cccnc21` (centres undefined): the cytotoxicity at 10 µM was found to be 2%.

For the molecule `CS(=O)(=O)N1C[C@H](C(=O)Nc2cccnc2)C[C@H]2OCC[C@H]21`, the cytotoxicity at 10 µM is 11.3%. For the molecule `O=C(Cc1ccsc1)N1C[C@@H]2COC[C@]2(COCc2cccnc2)C1`, the cytotoxicity at 10 µM worked out at 2.98%. Consider `Cc1ccc(CN2CCCC3(COCCN(Cc4c[nH]nn4)C3)C2)o1` (centres undefined), for which the cytotoxicity at 10 µM is -5.47%. On to `O=C(Cc1ccsc1)N1C[C@@H]2OCCN(CC3CCCO3)[C@@H]2C1` (some centres undefined), for which the cytotoxicity at 10 µM was -4.42%. On to `CCOCC1CN(Cc2ccc(OC)cc2)Cc2nn(C)cc21` (centres undefined), for which the cytotoxicity at 10 µM turned out to be 3.65%. Consider `O=C([C@@H]1CCO[C@@H]2CCN(Cc3ccc(F)cc3)C[C@H]21)N1CCCCO1`, for which the cytotoxicity at 10 µM was found to be 11.9%. With `CN(C)C(=O)N1CCC2(CC1)CN(Cc1ccccn1)C(=O)CO2`, the cytotoxicity at 10 µM turned out to be 2.99%.

As for `c1ccc(CN2Cc3[nH]nc(COCC4CC4)c3C2)nc1`, the cytotoxicity at 10 µM is -1.83%.

For `CCCS(=O)(=O)N1Cc2nccn2CC(CN2CCCC2)C1` (centres undefined), the cytotoxicity at 10 µM was -131%. Turning to `CCC1=N[C@@]2(CC[C@@H]3CN(Cc4cccc(Cl)c4)C[C@@H]32)C(=O)N1C`, the cytotoxicity at 10 µM was -102%.

As to `Fc1ccccc1CN1CCCC2(CCN(c3ncccn3)CC2)C1`, the cytotoxicity at 10 µM was -132%.

Turning to `O=C(CC1CC1)N1CCC2(CC1)CN(c1cccnc1)C(=O)CO2`, the cytotoxicity at 10 µM is -90.8%. Consider `CS(=O)(=O)N[C@@H]1CCN(Cc2nccs2)[C@H]1Cc1ccncc1`, for which the cytotoxicity at 10 µM was -2.48%. Regarding `CC(C)CN1CCC2(C=C(C(=O)N(C)C)c3ccccc32)CC1`, the cytotoxicity at 10 µM was -97.4%. For the molecule `Cc1ccc(C(=O)N2C[C@@H]3CCCO[C@@H]3[C@H](N3CCCC3)C2)cn1`, the cytotoxicity at 10 µM was -3.8%. As for `c1cncc(CN2CCc3ncnc(C4CCOC4)c3CC2)c1` (centres undefined), the cytotoxicity at 10 µM is 5.02%.

`CN(Cc1ccco1)[C@@H]1CN(Cc2cccnc2)C[C@@H]2CCCO[C@@H]21`: the cytotoxicity at 10 µM turned out to be 8.49%.

With `Cc1occc1C(=O)N1C[C@H]2CCCC(OCc3cccnc3)[C@H]2C1` (some centres undefined), the cytotoxicity at 10 µM turned out to be 2.72%.

For `Cn1cc(CN2C[C@@H]3COC[C@]3(CNC(=O)c3ccccc3)C2)cn1`, the cytotoxicity at 10 µM is -4.02%. `O=C(NC[C@H]1CCCO1)c1ccc(S(=O)(=O)N2C[C@H]3C[C@@H]2CN3)cc1`: the cytotoxicity at 10 µM is 2.5%. `CN(C)S(=O)(=O)N1C[C@H]2CC[C@@H](C1)N(C/C=C/c1ccc(F)cc1)C2`: the cytotoxicity at 10 µM was -1.23%. Turning to `CCOc1ccc(C(=O)N2C[C@@H]3CC[C@H]2CN(C(=O)C2CCC2)C3)cc1`, the cytotoxicity at 10 µM is -4.68%.
